The text below walks through data of ChEMBL document CHEMBL3351795, “Discovery of Cathepsin S Inhibitor LY3000328 for the Treatment of Abdominal Aortic Aneurysm” (ACS Med Chem Lett, 2014).

The structures appear in SMILES notation. Values after ≈ are worked out from the molar mass of the structure shown. Active and inactive are the calls of the source. The calls are words filed in the database; no cut-off is given here. Where only a bound is given, the exact number is not on record here.

The target of data set [1] is Cathepsin S (Homo sapiens, UniProt P25774). Nature of the data set: Inhibition of human cathepsin S using benzyloxycarbonyl-L-Leucyl-L-Arginine 4-Methyl-coumaryl-7-amide substrate by FRET assay.
Chain of Cathepsin S (Homo sapiens, UniProt P25774) (P25774 whole entry): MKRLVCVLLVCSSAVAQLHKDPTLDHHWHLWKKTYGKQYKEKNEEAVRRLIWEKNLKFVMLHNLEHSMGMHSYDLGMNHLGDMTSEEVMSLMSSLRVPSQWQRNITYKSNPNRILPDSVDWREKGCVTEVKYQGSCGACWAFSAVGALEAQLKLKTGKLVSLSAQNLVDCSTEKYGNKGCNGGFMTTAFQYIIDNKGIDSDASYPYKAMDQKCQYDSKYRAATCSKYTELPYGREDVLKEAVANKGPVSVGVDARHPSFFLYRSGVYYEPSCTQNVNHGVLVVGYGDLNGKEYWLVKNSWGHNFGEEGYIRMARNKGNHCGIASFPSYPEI
Data set [2] deals with Cathepsin S (Mus musculus, UniProt O70370). Put plainly: Inhibition of mouse cathepsin S using benzyloxycarbonyl-L-Leucyl-L-Arginine 4-Methyl-coumaryl-7-amide substrate by FRET assay.
Chain of Cathepsin S (Mus musculus, UniProt O70370) (O70370 whole entry): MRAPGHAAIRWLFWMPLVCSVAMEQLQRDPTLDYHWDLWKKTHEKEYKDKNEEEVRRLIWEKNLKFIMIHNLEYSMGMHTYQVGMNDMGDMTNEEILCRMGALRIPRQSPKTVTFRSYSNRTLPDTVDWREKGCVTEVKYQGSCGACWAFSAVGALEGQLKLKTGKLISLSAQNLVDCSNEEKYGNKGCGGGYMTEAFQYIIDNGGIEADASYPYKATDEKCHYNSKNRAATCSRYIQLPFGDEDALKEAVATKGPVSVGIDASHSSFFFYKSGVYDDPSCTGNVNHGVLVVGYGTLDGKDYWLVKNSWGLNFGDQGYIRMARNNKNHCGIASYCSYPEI
The species named for data set [3] is Rattus norvegicus. Put plainly: Inhibition of rat cathepsin S G137C mutant using benzyloxycarbonyl-L-Leucyl-L-Arginine 4-Methyl-coumaryl-7-amide substrate by FRET assay.
Data set [4] can be described thus: Drug metabolism in human liver microsomes after 30 mins at 4 uM. It counts as ADME. Conditions: read-out: Drug metabolism.
The nature of data set [5]: Dissociation constant, basic pKa of the compound. In kind it is physicochemical.
Data set [6] is described as follows: Drug metabolism in mouse liver microsomes after 30 mins at 4 uM. In kind it is ADME. Conditions: read-out: Drug metabolism.
The nature of data set [7]: Solubility in simulated gastric fluid. In kind it is ADME.
The nature of data set [8]: Lipophilicity, log P of the compound. It counts as physicochemical. To be noted: octanol/water.
The subject of data set [9] is Mus musculus. Put plainly: Inhibition of CaCl2-induced abdominal aortic aneurysm in 129SvEv mouse assessed as reduction in aortic diameter at 1 to 30 mg/kg dosed through oral gavage BID for 4 weeks with first dose given one day prior to surgery. It counts as functional, organism-based. To be noted: Abdomen.
Data set [10] can be described thus: Clearance in Beagle dog at 1 mg/kg, iv or 3 mg/kg, po. It counts as ADME, organism-based, Canis lupus familiaris. Conditions: in vivo.
Data set [11] has as its target CYP3A4 (Homo sapiens, UniProt P08684). Put plainly: Inhibition of CYP3A4 (unknown origin) using midazolam substrate at 10 uM. In kind it is ADME. To be noted: probe midazolam.
Data set [12] is described as follows: Drug metabolism in dog liver microsomes after 30 mins at 4 uM. In kind it is ADME, Canis lupus familiaris. To be noted: read-out: Drug metabolism.
The nature of data set [13]: Lipophilicity, log D of the compound at pH 4.0. Conditions: buffer. In kind it is physicochemical.
Data set [14] in a line: Volume of distribution in Beagle dog at 1 mg/kg, iv or 3 mg/kg, po. In kind it is ADME, organism-based, Canis lupus familiaris. Conditions: in vivo.
In data set [15] the test system is MDCK. Put plainly: Permeability from apical to basolateral side in MDCK cells at 2.5 uM incubated for 1 hr. In kind it is ADME, cell-based, Canis lupus familiaris. Conditions: dog.
The nature of data set [16]: Oral bioavailability in Beagle dog at 3 mg/kg. In kind it is ADME, organism-based, Canis lupus familiaris. Conditions: in vivo.
For data set [17], the target named is CYP2C9 (Homo sapiens, UniProt P11712). Nature of the data set: Inhibition of CYP2C9 (unknown origin) using diclofenac substrate at 10 uM. In kind it is ADME. Conditions: probe diclofenac.
Chain of CYP2C9 (P11712 whole entry): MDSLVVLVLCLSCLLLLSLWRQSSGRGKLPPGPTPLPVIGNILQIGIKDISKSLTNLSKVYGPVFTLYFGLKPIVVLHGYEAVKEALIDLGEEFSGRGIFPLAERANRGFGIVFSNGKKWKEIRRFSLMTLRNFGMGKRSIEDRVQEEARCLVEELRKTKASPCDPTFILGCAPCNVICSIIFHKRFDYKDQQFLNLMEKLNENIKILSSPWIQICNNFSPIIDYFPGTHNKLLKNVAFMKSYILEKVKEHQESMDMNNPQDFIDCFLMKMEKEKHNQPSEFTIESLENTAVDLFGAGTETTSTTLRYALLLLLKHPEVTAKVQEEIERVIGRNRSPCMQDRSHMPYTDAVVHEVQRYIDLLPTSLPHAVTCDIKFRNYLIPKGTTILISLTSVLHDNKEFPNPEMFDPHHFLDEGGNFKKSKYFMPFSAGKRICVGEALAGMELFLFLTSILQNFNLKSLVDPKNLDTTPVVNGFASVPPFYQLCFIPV
Data set [18] is described as follows: Drug metabolism in rat liver microsomes after 30 mins at 4 uM. In kind it is ADME. Conditions: read-out: Drug metabolism.
Data set [19] deals with CYP2D6 (Homo sapiens, UniProt P10635). Nature of the data set: Inhibition of CYP2D6 (unknown origin) using bufuralol substrate at 10 uM. Conditions: probe bufuralol. In kind it is ADME.
Chain of CYP2D6 (P10635 whole entry): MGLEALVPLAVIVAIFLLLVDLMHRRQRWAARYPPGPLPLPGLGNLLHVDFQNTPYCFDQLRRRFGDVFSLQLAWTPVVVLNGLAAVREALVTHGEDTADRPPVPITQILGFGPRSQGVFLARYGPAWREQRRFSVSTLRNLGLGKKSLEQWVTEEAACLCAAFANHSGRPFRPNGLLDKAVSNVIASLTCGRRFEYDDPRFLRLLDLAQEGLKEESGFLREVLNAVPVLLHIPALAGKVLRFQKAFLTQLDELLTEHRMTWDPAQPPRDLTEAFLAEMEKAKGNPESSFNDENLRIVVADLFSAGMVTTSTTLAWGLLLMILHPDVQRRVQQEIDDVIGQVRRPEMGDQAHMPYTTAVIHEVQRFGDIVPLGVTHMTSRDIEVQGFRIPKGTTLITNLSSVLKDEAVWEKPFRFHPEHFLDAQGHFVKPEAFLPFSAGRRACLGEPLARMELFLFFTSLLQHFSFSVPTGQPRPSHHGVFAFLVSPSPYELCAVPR
Data set [20] is described as follows: AUC (0 to 24 hrs) in 129SvEv mouse model of CaCl2-induced abdominal aortic aneurysm at 30 mg/kg dosed through oral gavage BID for 4 weeks with first dose given one day prior to surgery. In kind it is ADME, organism-based, Abdomen. Set-up: time < 24 hr, dose 30 mg/kg, route oral. To be noted: in vivo.
In data set [21] the test system is Mus musculus. Nature of the data set: Inhibition of CaCl2-induced abdominal aortic aneurysm in 129SvEv mouse assessed as reduction in aortic diameter at 10 mg/kg dosed through oral gavage BID for 4 weeks with first dose given one day prior to surgery. In kind it is functional. To be noted: Abdomen.
Data set [22] concerns Mus musculus. Put plainly: Inhibition of CaCl2-induced abdominal aortic aneurysm in 129SvEv mouse assessed as reduction in aortic diameter at 30 mg/kg dosed through oral gavage BID for 4 weeks with first dose given one day prior to surgery. In kind it is functional. To be noted: Abdomen.
The nature of data set [23]: AUC (0 to 24 hrs) in 129SvEv mouse model of CaCl2-induced abdominal aortic aneurysm at 10 mg/kg dosed through oral gavage BID for 4 weeks with first dose given one day prior to surgery. It counts as ADME, organism-based, Abdomen. Set-up: time < 24 hr, dose 10 mg/kg, route oral. To be noted: in vivo.
Data set [24] has as its system Plasma. Put plainly: Stability in rat plasma assessed as loss of parent compound after 30 mins. In kind it is ADME, cell-free. To be noted: 0.5 h. The method in brief:
(§1)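 Compound incubated in human or rat plasma for up to 30 min; loss of parent compound tested for statistical significance.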

Data set [25] deals with Plasma. Put plainly: Stability in human plasma assessed as loss of parent compound after 30 mins. Conditions: 0.5 h. It counts as ADME, cell-free. A digest of the protocol: as §1
Data set [26] is described as follows: AUC (0 to 24 hrs) in 129SvEv mouse model of CaCl2-induced abdominal aortic aneurysm at 3 mg/kg dosed through oral gavage BID for 4 weeks with first dose given one day prior to surgery. In kind it is ADME, organism-based, Abdomen. Set-up: time < 24 hr, dose 3 mg/kg, route oral. To be noted: in vivo.
Data set [27] is described as follows: AUC (0 to 24 hrs) in 129SvEv mouse model of CaCl2-induced abdominal aortic aneurysm at 1 mg/kg dosed through oral gavage BID for 4 weeks with first dose given one day prior to surgery. Set-up: time < 24 hr, dose 1 mg/kg, route oral. Conditions: in vivo. It counts as ADME, organism-based, Abdomen.
Data set [28] has as its system Mus musculus. Nature of the data set: Inhibition of CaCl2-induced abdominal aortic aneurysm in 129SvEv mouse assessed as reduction in aortic diameter at 1 mg/kg dosed through oral gavage BID for 4 weeks with first dose given one day prior to surgery. It counts as functional. Conditions: Abdomen.
Data set [29] relates to Mus musculus. Nature of the data set: Inhibition of CaCl2-induced abdominal aortic aneurysm in 129SvEv mouse assessed as reduction in aortic diameter at 3 mg/kg dosed through oral gavage BID for 4 weeks with first dose given one day prior to surgery. In kind it is functional. Conditions: Abdomen.
For data set [30], the target named is hERG (Homo sapiens, UniProt Q12809). Nature of the data set: Displacement of [3H]astemizole form human ERG expressed in HEK293 cell membranes at 100 uM. To be noted: HEK293 cell membranes that express human ERG, probe [3H]astemizole.
Chain of hERG (Q12809 whole entry): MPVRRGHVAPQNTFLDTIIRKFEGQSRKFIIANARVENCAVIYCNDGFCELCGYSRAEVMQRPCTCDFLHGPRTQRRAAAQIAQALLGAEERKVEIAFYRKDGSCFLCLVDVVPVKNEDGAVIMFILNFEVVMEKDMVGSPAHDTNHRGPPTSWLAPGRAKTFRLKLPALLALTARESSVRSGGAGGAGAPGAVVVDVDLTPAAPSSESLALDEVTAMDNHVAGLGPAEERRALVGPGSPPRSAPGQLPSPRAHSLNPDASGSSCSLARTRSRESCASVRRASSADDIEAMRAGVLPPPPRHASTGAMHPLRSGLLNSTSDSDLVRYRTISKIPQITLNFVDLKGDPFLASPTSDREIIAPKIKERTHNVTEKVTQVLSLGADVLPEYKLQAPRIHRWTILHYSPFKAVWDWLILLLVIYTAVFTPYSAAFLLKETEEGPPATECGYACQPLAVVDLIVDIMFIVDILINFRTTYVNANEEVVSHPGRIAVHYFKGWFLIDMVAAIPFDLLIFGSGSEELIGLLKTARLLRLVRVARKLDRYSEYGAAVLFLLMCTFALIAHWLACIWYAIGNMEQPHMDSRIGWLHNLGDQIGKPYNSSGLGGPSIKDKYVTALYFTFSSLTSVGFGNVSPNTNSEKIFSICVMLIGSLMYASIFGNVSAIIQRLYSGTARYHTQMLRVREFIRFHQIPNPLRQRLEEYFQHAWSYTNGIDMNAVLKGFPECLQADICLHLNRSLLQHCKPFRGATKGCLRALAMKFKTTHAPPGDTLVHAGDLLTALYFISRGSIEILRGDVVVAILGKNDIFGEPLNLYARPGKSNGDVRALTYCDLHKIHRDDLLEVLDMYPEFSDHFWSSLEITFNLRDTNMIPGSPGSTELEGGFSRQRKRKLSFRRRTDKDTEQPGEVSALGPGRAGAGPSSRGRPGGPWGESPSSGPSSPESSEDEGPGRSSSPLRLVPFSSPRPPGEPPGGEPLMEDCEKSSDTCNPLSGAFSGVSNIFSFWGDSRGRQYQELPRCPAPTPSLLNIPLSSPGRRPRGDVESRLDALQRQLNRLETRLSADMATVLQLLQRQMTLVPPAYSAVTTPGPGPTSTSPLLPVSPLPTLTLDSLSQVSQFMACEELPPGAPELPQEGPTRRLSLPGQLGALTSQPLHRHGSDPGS
The target of data set [31] is Procathepsin L (Homo sapiens, UniProt P07711). Nature of the data set: Inhibition of human cathepsin L using benzyloxycarbonyl-L-Leucyl-L-Arginine 4-Methyl-coumaryl-7-amide substrate by FRET assay.
Chain of Procathepsin L (P07711 whole entry): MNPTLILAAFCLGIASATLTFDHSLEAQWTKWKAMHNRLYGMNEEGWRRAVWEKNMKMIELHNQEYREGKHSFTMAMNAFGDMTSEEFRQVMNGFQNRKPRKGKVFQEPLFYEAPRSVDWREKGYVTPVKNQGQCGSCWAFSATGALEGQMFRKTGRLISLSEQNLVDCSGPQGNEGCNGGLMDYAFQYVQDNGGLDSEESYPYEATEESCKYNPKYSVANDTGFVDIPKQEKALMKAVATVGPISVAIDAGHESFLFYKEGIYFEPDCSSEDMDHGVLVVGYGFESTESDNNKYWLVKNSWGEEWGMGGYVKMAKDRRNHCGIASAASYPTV

Chain of CYP3A4 (P08684 whole entry): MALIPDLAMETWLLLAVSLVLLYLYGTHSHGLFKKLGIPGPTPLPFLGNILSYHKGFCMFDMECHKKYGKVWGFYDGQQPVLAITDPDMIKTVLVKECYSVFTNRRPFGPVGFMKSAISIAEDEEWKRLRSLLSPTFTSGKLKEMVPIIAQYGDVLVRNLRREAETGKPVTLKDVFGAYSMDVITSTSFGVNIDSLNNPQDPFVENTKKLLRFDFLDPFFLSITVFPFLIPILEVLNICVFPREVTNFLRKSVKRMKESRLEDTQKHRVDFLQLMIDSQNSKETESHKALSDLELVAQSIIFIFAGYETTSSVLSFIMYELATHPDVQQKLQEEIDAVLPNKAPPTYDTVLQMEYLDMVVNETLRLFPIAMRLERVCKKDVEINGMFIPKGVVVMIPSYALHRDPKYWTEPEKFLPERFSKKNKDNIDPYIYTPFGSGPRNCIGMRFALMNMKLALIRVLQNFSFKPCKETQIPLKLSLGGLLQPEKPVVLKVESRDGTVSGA

Consider `CN1CCN(c2ccc3c(c2)C(NC(=O)c2ccccc2)CCC3)CC1` (centres undefined), for which the IC50 in [1] was determined as 4 µM; in data set [2] it was 3.93 µM. For the same compound, in data set [3], the inhibition entry is “inactive”.
On to `CNC(=O)O[C@H]1CCc2ccc(N3CCN(C4COC4)CC3)cc2[C@@H]1NC(=O)c1ccc(F)cc1`, for which the half-maximal inhibitory concentration (IC50) in data set [1] was found to be 0.0124 µM; in data set [2], 0.00391 µM. The metabolised at 0.5 h, 4 µM in data set [4], in [6], in [12] and in data set [18] was less than 20% in each case. Besides, the pKa in data set [5] was found to be 5. In [7], this compound showed a solubility of 1130 µg/mL (≈ 2340 µM). In data set [8], this compound gave a logP of 2.24. Also, the inhibition result in data set [9] was “Dose-dependent effect”. The compound further had a clearance in data set [10] of less than 4 mL/min/kg. Also, the inhibition at 10 µM in [11], in data set [17] and in [19] was less than 15% throughout. Also, in data set [13], the logD worked out at 1.2. Moreover, in data set [14], the Vd is less than 1 L/kg. For the same compound, in [3], the inhibition result was “inactive”. The permeability in data set [15] was greater than 4%. For the same compound, the bioavailability in data set [16] is greater than 75%.
For the compound `CN1CCN(C(=O)Nc2ccc3c(c2)C(NC(=O)c2ccccc2)CCC3)CC1` (centres undefined), the IC50 in [1] is 1.29 µM; in [2], 2.78 µM. Besides, the inhibition result in [3] was “inactive”.
On to `CNC(=O)O[C@H]1COc2ccc(N3CCN(C4COC4)CC3)cc2[C@@H]1NC(=O)c1ccc(F)cc1`, for which the concentration for half-maximal inhibition (IC50) was determined as 0.0077 µM in [1] and 0.00167 µM in data set [2]. Besides, the metabolised at 0.5 h, 4 µM in data set [4], in data set [6], in data set [12] and in [18] was less than 20% throughout. Besides, the pKa in data set [5] came to 5.11. Also, the concentration in solution in data set [7] (solubility) was 1440 µg/mL (≈ 2970 µM). The AUC(0-t) at 24 h in data set [20] is 35400 ng·h/mL; in data set [23], 5880 ng·h/mL; in data set [26], 2330 ng·h/mL; in data set [27] it was 756 ng·h/mL. In addition, the inhibition in vivo at 10 mg/kg in data set [21] amounted to 87%. Further, in data set [22], the inhibition in vivo at 30 mg/kg worked out at 87%. Also, the Stability result in [24] and in [25] was “Stable” throughout. For the same compound, the logP in data set [8] turned out to be 2.24. Also, in [9], the inhibition entry is “Dose-dependent effect”. Also, the clearance in data set [10] was less than 4 mL/min/kg. Further, the inhibition at 10 µM in data set [11], in data set [17] and in [19] was less than 15% throughout. The compound also registered a pH-dependent lipophilicity (logD) in data set [13] of 1. This compound also gave a Vd in data set [14] of less than 1 L/kg. The inhibition result in data set [3] is “inactive”. Further, in [15], the permeability is greater than 4%. In addition, the bioavailability in data set [16] is greater than 75%. Moreover, in data set [28], the inhibition in vivo at 1 mg/kg stood at 58%. Besides, in [29], the inhibition in vivo at 3 mg/kg amounted to 83%. The compound also came in with an inhibition at 100 µM in data set [30] of 6%.
In the case of `O=C(N[C@@H]1CCCc2ccc(/N=C/N3CCCCCC3)cc21)c1ccc(Br)cc1`, the values for the IC50 in [1], in data set [2] and in data set [31] were 1.17 µM, 1.57 µM and greater than 100 µM, respectively. Also, the inhibition entry in [3] was “inactive”.
